The values that follow come from PubChem BioAssay.

Active and inactive are the calls of the source.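 How the source made its calls, unless noted: active means viability at or under a set limit in both replicates, limit being median viability minus 3 SD (cut at about 48% in these data, passing the limit was not always enough); inconclusive means at or under the limit in just one replicate; inactive means at or above the limit in both replicates.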

Test [1] in a line: reducers of endogenous Her2 protein level, primary screen, SKBR3 breast tumor cells, AlphaScreen, ATP viability (AID 461;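 active means Her2 level under about 52% in both replicate screens, with viability over 70% of control, limit read from the data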;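 on Her2 level: lower value means less Her2 protein in the cells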;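 on viability: percent of carrier control wells set as 100% viability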). To be noted: 18-24 h, measured here: SKBR3 viability, ATP luminescence, at 10 µM. (Bead proximity is the source of the signal in Alpha formats.)
Test [2] addresses Receptor tyrosine-protein kinase erbB-2 (Homo sapiens) (UniProt P04626). The description is as above. The conditions noted are these: 18-24 h, at 10 µM, stronger effect = lower value.
Test [3] in a line: SK-BR-3 cell growth inhibitors, pilot screen, 24 h, human (AID 572;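 active means viability at or below 10% of carrier control in both of two separate runs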;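 further: compound exposure lasted between 18 and 24 h rather than exactly 24 h; 100% = carrier-treated control wells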). The conditions noted are these: SK-BR-3 viability, CellTiter-Glo luminescence, at 10 µM, stronger effect = lower value. (In general: ATP-based viability assays read luminescence as a measure of living cells.)
Test [4] can be described thus: HUVEC growth inhibition – cell-based, human, primary screen (AID 575;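 active means viability at or below 30% in both replicate assays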;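 further: 100% = median of untreated cell wells with 0.1% DMSO on each plate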). The conditions noted are these: HUVEC proliferation, CellTiter-Glo luminescence, 72 h; at 10 µM; stronger effect = lower value. Put shortly:
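material = primary HUVEC, no more than 12 passages | input = 1250 cells per well | controls = vehicle and MePR control wells | measured by = CTG luminescence | times = 72 h compound incubation | format = collagen-coated 384-well format | read-out = % viability vs DMSO wells | doses = single 10 µM dose, 0.1% DMSO, from 5x medium stock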

The nature of test [5]: growth inhibitors of H69AR lung tumor, primary screen, human, duplicate replicates (AID 580).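 Further: 100% = mean luminescence of untreated wells and 0% = no signal.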 The conditions noted are these: H69AR lung tumor cells viability, ATP luminescence, 72 h; at 10 µM; stronger effect = lower value.
Test [6] in a line: reversal of MRP1-mediated doxorubicin resistance, pilot screen, H69AR cells, doxorubicin co-treatment (AID 601;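 active means viability loss from added drug above about 55%, and viability with drug at most 40%, in both replicates, limit read from the data, passing the limit was not always enough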). To be noted: CellTiter-Glo, 72 h, at 10 µM; for differential viability (reversal): stronger effect = higher value.
Test [7] in a line: 384-well plate pilot, post-Golgi transport modulator project, inhibition of yeast transport mutant growth (AID 636; in the data active means inhibition above about 31%). The conditions noted are these: absorbance 615 nm, about 18 h, stronger effect = higher value.
A short description of test [8]: growth suppression of yeast trafficking mutant, preliminary HTS, modulators of trafficking downstream of Golgi apparatus project, 1536-format plate, OD 615 nm (AID 637; in the data active means inhibition above about 30%). The conditions noted are these: yeast transport mutant growth, absorbance 615 nm, 18 h; stronger effect = higher value.
Setting [9] is: H69AR cells + 2 uM doxorubicin, measured here: viability with 2 uM doxorubicin, stronger effect = lower value.
The mark [10] stands for this setting: H69AR cells, compound alone cytotoxicity.

Chain of Receptor tyrosine-protein kinase erbB-2 (Homo sapiens) (P04626 whole entry, looked up): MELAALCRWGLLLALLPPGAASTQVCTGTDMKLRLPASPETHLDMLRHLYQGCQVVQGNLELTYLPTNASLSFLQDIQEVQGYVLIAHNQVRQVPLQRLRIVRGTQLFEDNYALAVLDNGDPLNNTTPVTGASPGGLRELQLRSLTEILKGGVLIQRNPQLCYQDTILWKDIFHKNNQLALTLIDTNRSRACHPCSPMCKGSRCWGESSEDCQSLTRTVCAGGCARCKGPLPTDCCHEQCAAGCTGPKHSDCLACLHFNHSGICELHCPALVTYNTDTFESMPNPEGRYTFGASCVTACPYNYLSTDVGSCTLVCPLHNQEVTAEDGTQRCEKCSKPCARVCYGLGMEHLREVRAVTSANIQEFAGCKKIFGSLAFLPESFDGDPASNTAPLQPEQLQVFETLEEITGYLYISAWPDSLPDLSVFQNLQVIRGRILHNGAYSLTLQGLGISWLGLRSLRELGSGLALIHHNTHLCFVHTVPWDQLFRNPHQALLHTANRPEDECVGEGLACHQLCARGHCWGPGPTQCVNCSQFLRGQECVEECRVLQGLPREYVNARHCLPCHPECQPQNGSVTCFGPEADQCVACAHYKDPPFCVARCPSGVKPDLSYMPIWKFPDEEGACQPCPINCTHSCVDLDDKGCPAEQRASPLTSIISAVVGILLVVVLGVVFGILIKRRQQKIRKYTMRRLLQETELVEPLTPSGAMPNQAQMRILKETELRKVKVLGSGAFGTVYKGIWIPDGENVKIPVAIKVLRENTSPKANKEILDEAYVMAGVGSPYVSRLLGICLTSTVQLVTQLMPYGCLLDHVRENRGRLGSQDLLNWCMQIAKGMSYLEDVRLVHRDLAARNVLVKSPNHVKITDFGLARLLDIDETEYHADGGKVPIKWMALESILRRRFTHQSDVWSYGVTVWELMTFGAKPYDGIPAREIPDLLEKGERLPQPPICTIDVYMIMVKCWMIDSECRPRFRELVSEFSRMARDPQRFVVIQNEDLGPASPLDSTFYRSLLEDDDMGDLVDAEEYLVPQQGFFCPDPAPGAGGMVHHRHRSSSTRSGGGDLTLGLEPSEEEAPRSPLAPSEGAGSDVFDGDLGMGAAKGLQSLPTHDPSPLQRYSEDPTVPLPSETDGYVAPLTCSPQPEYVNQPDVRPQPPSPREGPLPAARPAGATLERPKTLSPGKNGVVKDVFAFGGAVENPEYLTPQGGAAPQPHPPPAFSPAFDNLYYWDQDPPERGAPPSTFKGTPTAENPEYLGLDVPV

With `O=C(c1ccccc1)N1CCCCC(Sc2nnnn2-c2ccccc2)C1=O` (stereo not given), the viability in test [1] is 89.5%; in test [3] it was 89.5% (inactive); in test [4] it was 82.7% (inactive); in test [5], 104% (inactive); in test [6] (setting [9]), 91.1%; in test [6] (setting [10]) it was 104%. In addition, the Her2 level in test [2] was 104% (inactive). In test [6] (H69AR cells + 2 uM doxorubicin), the differential viability (reversal) is 12.6% (inactive). Further, the inhibition in test [7] was -6.13% (inactive); in test [8], -0.32% (inactive).

In the case of `C=CCn1c(=O)/c(=C/c2ccc(O)cc2)s/c1=C(/C#N)c1nnc2n1CCCCC2`, the viability in test [1] is 93.5%; in test [3], 93.5% (inactive); in test [4], 83.4% (inactive); in test [5] it was 85.5% (inactive); in test [6] (setting [9]), 77%; in test [6] (setting [10]), 85.5%. In addition, the Her2 level in test [2] is 103% (inactive). Further, in test [6] (H69AR cells + 2 uM doxorubicin), the differential viability (reversal) is 8.51% (inactive). Moreover, the inhibition is -5.27% (inactive) in test [7] and -2.83% (inactive) in test [8].

On to `COc1ccc(OC)c(NC(=O)CSc2nc3ccccc3c(=O)n2CCNC(C)=O)c1`, for which the viability in test [1] is 118%; in test [3], 118% (inactive); in test [4] it was 95.4% (inactive); in test [5] it was 80.7% (inactive); in test [6] (setting [9]), 16.6%; in test [6] (setting [10]), 80.7%. In addition, the Her2 level in test [2] is 108% (inactive). Moreover, in test [6] (H69AR cells + 2 uM doxorubicin), the differential viability (reversal) is 64.1% (active). In addition, the results for the inhibition in test [7] and in test [8] were -1.58% (inactive) and 0.32% (inactive), respectively.

For the compound `NC(=O)c1cccc(S(=O)(=O)N2CCCCC2)c1`, the viability in test [1] was 99%; in test [3], 99% (inactive); in test [4] it was 96.9% (inactive); in test [5] it was 106% (inactive); in test [6] (setting [9]), 96.5%; in test [6] (setting [10]) it was 106%. Besides, the Her2 level in test [2] is 96% (inactive). Further, in test [6] (H69AR cells + 2 uM doxorubicin), the differential viability (reversal) was 9.71% (inactive). Besides, the inhibition in test [7] was -7.84% (inactive); in test [8] it was 2.62% (inactive).

Regarding `CC(C)c1nnc(NC(=O)c2cnccn2)s1`, the viability in test [1] is 87.5%; in test [3], 87.5% (inactive); in test [4], 104% (inactive); in test [5] it was 92.2% (inactive); in test [6] (setting [9]), 92.3%; in test [6] (setting [10]), 92.2%. Moreover, the Her2 level in test [2] is 88.5% (inactive). For the same compound, the differential viability (reversal) in test [6] (H69AR cells + 2 uM doxorubicin) was -0.1% (inactive). Besides, the inhibition is -3.65% (inactive) in test [7] and -2.46% (inactive) in test [8].

Consider `COCCOC(=O)/C=C1/NC(=O)CS1`, for which the viability in test [1] was 96.5%; in test [3] it was 96.5% (inactive); in test [4] it was 106% (inactive); in test [5] it was 93.8% (inactive); in test [6] (setting [9]) it was 89.6%; in test [6] (setting [10]) it was 93.8%. The Her2 level in test [2] was 94.5% (inactive). For the same compound, the differential viability (reversal) in test [6] (H69AR cells + 2 uM doxorubicin) was 4.28% (inactive). Besides, the inhibition in test [7] is -5.6% (inactive); in test [8], 1.48% (inactive).

`COc1ccc(N(C(=O)c2ccco2)S(=O)(=O)c2cc(OC)ccc2OC)cc1`: the viability in test [1] was 102%; in test [3], 102% (inactive); in test [4], 81% (inactive); in test [5], 72.2% (inactive); in test [6] (setting [9]), 97.9%; in test [6] (setting [10]), 72.2%. The Her2 level in test [2] is 84.5% (inactive). The differential viability (reversal) in test [6] (H69AR cells + 2 uM doxorubicin) was -25.7% (inactive). The inhibition in test [7] is -1.84% (inactive); in test [8], 4.17% (inactive).

In the case of `O=C1N(CCCCN2C(=O)C3(OCCO3)c3ccccc32)c2ccccc2C12OCCO2`, the viability was 100% in test [1]; 100% (inactive) in test [3]; 73.2% (inactive) in test [4]; 84.9% (inactive) in test [5]; 73.7% in test [6] (setting [9]); 84.9% in test [6] (setting [10]). Further, the Her2 level in test [2] is 84.5% (inactive). Also, the differential viability (reversal) in test [6] (H69AR cells + 2 uM doxorubicin) was 11.1% (inactive). For the same compound, the values for the inhibition in test [7] and in test [8] were -0.39% (inactive) and 11.5% (inactive), respectively.

With `CCNC(=O)CC(=O)Nc1ccccc1C(=O)O`, the viability in test [1] was 104%; in test [3] it was 104% (inactive); in test [4] it was 125% (inactive); in test [5], 103% (inactive); in test [6] (setting [9]), 96.9%; in test [6] (setting [10]) it was 103%. Besides, the Her2 level in test [2] is 99.5% (inactive). In test [6] (H69AR cells + 2 uM doxorubicin), the differential viability (reversal) was 5.93% (inactive). For the same compound, the inhibition in test [7] was -5.95% (inactive); in test [8], -2.67% (inactive).

Turning to `Cc1ccc(N2C(=O)c3ccccc3C2O)nc1` (stereo not given), the viability in test [1] was 122%; in test [3] it was 122% (inactive); in test [4], 59.8% (inactive); in test [5], 53.6% (inactive); in test [6] (setting [9]), 53.3%; in test [6] (setting [10]) it was 53.6%. In addition, the Her2 level in test [2] was 93% (inactive). Moreover, the differential viability (reversal) in test [6] (H69AR cells + 2 uM doxorubicin) was 0.305% (inactive). In addition, the inhibition is -0.13% (inactive) in test [7] and -1.83% (inactive) in test [8].

Consider `CN(C)c1nc(Oc2ccc(=O)n(C)n2)nc(N2CCOCC2)n1`, for which the viability is 94% in test [1]; 94% (inactive) in test [3]; 95.7% (inactive) in test [4]; 92.9% (inactive) in test [5]; 91.2% in test [6] (setting [9]); 92.9% in test [6] (setting [10]). In addition, the Her2 level in test [2] was 98.5% (inactive). In addition, the differential viability (reversal) in test [6] (H69AR cells + 2 uM doxorubicin) is 1.74% (inactive). Further, the inhibition is -4.93% (inactive) in test [7] and 1.64% (inactive) in test [8].

In the case of `CCN1CCN(CCCNC(=O)c2cn(CCOC)c(=O)c3c2c2ccccc2n3C)CC1`, the viability was 121% in test [1]; 121% (inactive) in test [3]; 96.4% (inactive) in test [4]; 97.2% (inactive) in test [5]; 90.3% in test [6] (setting [9]); 97.2% in test [6] (setting [10]). Besides, in test [2], the Her2 level is 122% (inactive). Besides, in test [6] (H69AR cells + 2 uM doxorubicin), the differential viability (reversal) is 6.88% (inactive). In addition, the inhibition in test [7] is -2.11% (inactive); in test [8], -3.82% (inactive).

Take `Cc1ccc(Nc2cc(C)nc3ncnn23)c(Cl)c1`: the viability in test [1] is 85%; in test [3], 85% (inactive); in test [4] it was 87% (inactive); in test [5] it was 97% (inactive); in test [6] (setting [9]), 84.9%; in test [6] (setting [10]), 97%. Further, in test [2], the Her2 level is 88.5% (inactive). Also, the differential viability (reversal) in test [6] (H69AR cells + 2 uM doxorubicin) is 12.2% (inactive). Further, the figures for the inhibition in test [7] and in test [8] were -3.33% (inactive) and -2.3% (inactive), respectively.

In the case of `Cc1cccc2sc(NC(=O)Cn3cccc3)nc12`, the viability in test [1] is 87%; in test [3] it was 87% (inactive); in test [4], 107% (inactive); in test [5] it was 89.6% (inactive); in test [6] (setting [9]), 97.8%; in test [6] (setting [10]) it was 89.6%. Moreover, in test [2], the Her2 level was 93.5% (inactive). Besides, the differential viability (reversal) in test [6] (H69AR cells + 2 uM doxorubicin) was -8.27% (inactive). For the same compound, the inhibition in test [7] is -1.67% (inactive); in test [8] it was -1.83% (inactive).

One may read the viability as a read-out of living cells in per cent, often relative to untreated cells. Broadly, the inhibition is the drop in the measured response relative to a control, in per cent.
